Results on three compounds are retold here after ChEMBL document CHEMBL1136924 (J Med Chem, 2009).

Test [1] has as its system Rattus norvegicus. Description: Antagonist activity at 5HT3 receptor in urethane-anesthetized Sprague-Dawley rat assessed as prevention of 1-phenylbiguanide-induced bradycardia at 1 ug/kg, iv administered 5 mins before 1-phenylbiguanide challenge measured after 5 mins post-treatment by von Bezold-Jarisch reflex test. Also on record: scale not given: the % may be the effect or the level left. The class given is functional.

The test system of test [2] is Rattus norvegicus. Kind of test: Agonist activity at 5HT3 receptor in urethane-anesthetized Sprague-Dawley rat assessed as decrease in heart rate at 40 ug/kg, iv up to 30 seconds post-treatment by von Bezold-Jarisch reflex test. Also on record: scale not given: the % may be the effect or the level left. The class given is functional.
Test [3] concerns the target T1, 5-hydroxytryptamine receptor 3A (Cavia porcellus) (UniProt O70212).
T1 sequence (whole entry): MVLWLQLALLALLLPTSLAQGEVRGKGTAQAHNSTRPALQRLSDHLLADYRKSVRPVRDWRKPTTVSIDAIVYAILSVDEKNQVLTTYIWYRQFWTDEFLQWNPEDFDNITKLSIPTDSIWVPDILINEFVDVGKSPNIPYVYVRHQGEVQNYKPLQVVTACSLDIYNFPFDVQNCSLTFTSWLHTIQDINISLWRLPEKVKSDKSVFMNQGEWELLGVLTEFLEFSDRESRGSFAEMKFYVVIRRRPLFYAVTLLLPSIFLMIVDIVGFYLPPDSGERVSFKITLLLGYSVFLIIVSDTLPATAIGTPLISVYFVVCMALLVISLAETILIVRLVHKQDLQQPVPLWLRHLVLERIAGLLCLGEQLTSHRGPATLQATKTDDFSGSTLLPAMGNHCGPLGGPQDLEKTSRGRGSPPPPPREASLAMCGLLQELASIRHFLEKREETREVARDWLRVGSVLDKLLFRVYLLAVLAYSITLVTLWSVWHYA
Kind of test: Intrinsic activity at 5HT3 receptor in voltage-stimulated guinea pig left atrium assessed as positive inotropic potency relative to serotonin. The class given is tissue-based. The following applies: Cardiac atrium. Summed up: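 Electrically paced guinea pig left atrium (1 Hz) in PSS containing ketanserin 1 µM, pH 7.4, 35 °C. Contractile force recorded isometrically while cumulative concentrations of 0.1-100 µM were added (DMSO ≤0.3%). Intrinsic activity is expressed as the maximal response relative to that of 5-HT.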

The target of test [4] is T1, 5-hydroxytryptamine receptor 3A (Cavia porcellus). Kind of test: Agonist activity at 5HT3 receptor in voltage-stimulated guinea pig left atrium assessed as positive inotropic potency. The following applies: Cardiac atrium. The class given is functional, tissue-based. Summed up:
(§1)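 Isolated guinea pig atria in PSS (Tyrode) with ketanserin 1 µM, 95% O2-5% CO2, pH 7.4, 35 °C. Right atrium beating spontaneously (rate); left atrium paced 1 Hz, 0.6-0.8 ms pulses near 50% threshold (force). Isometric recording after 45-60 min stabilization.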

For test [5] the target is unchanged. The following applies: Thoracic aorta.
Test [6] shares this target. Kind of test: Agonist activity at 5HT3 receptor in spontaneously beating guinea pig right atrium assessed as positive chronotropic potency. The following applies: Cardiac atrium. It is filed as functional, tissue-based. Summed up: as §1

For the compound `COc1cc(N)c(Cl)cc1C(=O)NC1CN2CCC1CC2` (configuration not stated) [ZACOPRIDE], the Activity in the test with Rattus norvegicus [1] is 100%.
As for `N=C(N)NC(=N)Nc1ccccc1` [PHENYL BIGUANIDE], in the test on Rattus norvegicus [2], the Activity turned out to be 64%. Moreover, the Intrinsic activity in test [3] worked out at 1. In test [4], the pD2 stood at 4.31.
With `NCCc1c[nH]c2ccc(O)cc12`, the pD2 in test [5] was 4.19; in test [4], 6.85; in test [6] it was 5.78.
